In the library only some 3.3% were active in any assay of this set; here they are far more common.
CendR NRP1 mod = NRP-1/CendR interaction modulation; FAM-RPARPAR peptide binding to NRP-1, fluorescence polarization; inhibition, % at 25 µM; 0.85% of 360,000 active;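 active = inhibition or corrected inhibition above about 18%, plus a signal ratio from 0.5 to 1.5, limit read from the data, passing the limit was not always enough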
SENP8 block-1 = blocks the human protease SENP8; purified SENP8, Z-RLRGG-aminoluciferin cleavage, luminescence; AID 2540; Q96LD8; 1.2% of 330,000 active; inhibition, % at 10 µM; in the data active = inhibition above about 50%
SENP6 block = SENP6 protease inhibition; Q9GZR1; 1.8% of 330,000 active; inhibition, % at 10 µM; Recombinant SENP6 catalytic domain, aminoluciferin luminescence;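 active = inhibition above about 50% at the single tested dose, limit read from the data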;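 note: plate controls were DMSO wells with enzyme for no effect and DMSO wells lacking enzyme for full effect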
Target sequence (Q9GZR1 628-1112 limits assumed): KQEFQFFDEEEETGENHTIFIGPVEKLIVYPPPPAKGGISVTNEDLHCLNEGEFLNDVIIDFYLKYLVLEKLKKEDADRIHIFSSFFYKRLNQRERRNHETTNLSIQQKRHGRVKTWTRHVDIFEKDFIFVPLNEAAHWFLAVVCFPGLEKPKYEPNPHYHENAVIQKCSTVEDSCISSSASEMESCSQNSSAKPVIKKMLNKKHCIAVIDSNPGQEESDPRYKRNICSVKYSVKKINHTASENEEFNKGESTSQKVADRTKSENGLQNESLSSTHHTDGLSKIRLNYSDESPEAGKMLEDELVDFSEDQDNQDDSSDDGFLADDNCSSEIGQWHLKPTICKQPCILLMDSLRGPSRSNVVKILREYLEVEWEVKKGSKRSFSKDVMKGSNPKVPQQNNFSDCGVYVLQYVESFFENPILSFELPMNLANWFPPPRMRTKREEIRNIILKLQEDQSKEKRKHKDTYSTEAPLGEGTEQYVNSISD
SENP7 block = SENP7 protease inhibition; recombinant SENP7, Z-RLRGG-aminoluciferin luminescence, 40 min; 1.5% of 330,000 active; inhibition, % at 5 µM;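 active = inhibition above about 50% at the single test dose, limit read from the data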;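 note: plate controls were DMSO with enzyme for no effect and no enzyme buffer wells for full effect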
SENP1 inh = blocks the human SENP1 SUMO protease catalytic domain; Q9P0U3; recombinant SENP1 catalytic domain, CyPet-SUMO1-YPet FRET cleavage; inhibition, % at 10 µM; 0.21% of 360,000 active;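 active = inhibition at least 30% at 10 µM, raw YFP signal under a set limit, fluorescence ratio 0.5 to 1.5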;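 note: 0% = enzyme with DMSO and 100% = no enzyme wells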
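Test system: human SENP1 catalytic domain; medium: Tris pH 8 buffer plus EDTA, NaCl, BME, BSA, NP40, catalase; incubation: 50 min reaction at room temperature; technique: FRET, CFP and YFP emission; controls: no-enzyme low control and enzyme-plus-DMSO high control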
SENP8 block-2 = inhibitors of human SENP8 protease; recombinant SENP8, Nedd8 substrate fluorescence; inhibition, % at 20 µM; 0.64% of 360,000 active; AID 602440; in the data active = inhibition mostly above about 40%, no sharp cut-off; inactive = mostly below about 27%
SENP8 confirm = human SENP8 inhibition, confirmed. shares compounds with SENP7 block. Recombinant SENP8, Z-RLRGG-aminoluciferin luminescence, 60 min. inhibition, % at 12.5 µM. 40% of 6,200 active;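 active = mean inhibition across replicates above about 50%, limit read from the data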
SENP6 confirm = confirmation of human SENP6 protease inhibitors. shares compounds with SENP7 block. recombinant SENP6, Z-RLRGG-aminoluciferin luminescence. inhibition, % at 12.5 µM. 58% of 6,200 active. AID 488915
SENP7 confirm = human SENP7 inhibition, confirmed. 69% of 6,200 active. inhibition, % at 12.5 µM. recombinant SENP7, Z-RLRGG-aminoluciferin luminescence, 40 min. shares compounds with SENP7 block
Casp3 select = selectivity test for SENP inhibitors: human caspase-3 inhibition. 60% of 6,200 active. shares compounds with SENP7 block. AID 488918. inhibition, % at 12.5 µM. purified caspase-3, Z-DEVD-aminoluciferin luminescence, 60 min;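 active = mean inhibition above about 50%, limit read from the data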;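 note: plate controls were enzyme with DMSO for no effect and wells without caspase-3 for full effect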
SENP luc ctr = luminescence interference (SENP counter-screen) | shares compounds with SENP7 block | Pre-incubated SENP8/Z-RLRGG-aminoluciferin, luciferase luminescence interference | inhibition, % at 12.5 µM | 39% of 6,200 active | AID 488919;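 active = mean inhibition above about 50% when retested at one dose, limit read from the data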;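 note: plate controls were DMSO wells with completed reaction for no effect and substrate without enzyme for full effect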
Numbers without * were called inactive; i = inactive; x = no result shown.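 Rule for the calls, unless noted: active = mean inhibition above about 50% in the one-dose retest (limit read from the data); inactive = the rest.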

SMILES	CendR NRP1 mod	SENP8 block-1	SENP6 block	SENP7 block	SENP1 inh	SENP8 block-2	SENP8 confirm	SENP6 confirm	SENP7 confirm	Casp3 select	SENP luc ctr
O=C(Nc1nc2c(F)cccc2s1)c1ccco1	-13	74*	81*	76*	2	-43	80*	77*	94*	84*	25
Nc1nc(Nc2ccc(Cl)cc2)nc2ccccc12	8	95*	98*	97*	0	-272	96*	97*	101*	93*	95*
Oc1ccc(Cl)cc1CNc1cccc2cccnc12	-3	88*	84*	65*	-9	35	-7	18	5	4	6
Cc1cc(C(=O)COC(=O)c2cccnc2Cl)c(C)n1CC1CCCO1 (configuration not stated)	-6	90*	90*	93*	1	9	95*	96*	101*	98*	80*
COC(=O)[C@@]1(Cc2ccc(OC)cc2)[C@H]2c3cc(C(=O)N4CCCC4)n(C[C@H](O)CO)c3C[C@H]2CN1C(=O)c1ccccc1	x	5	-4	3	x	x	x	x	x	x	x
COc1ccc(NC(=O)c2cccnc2)cc1	1	-3	9	7	0	13	x	x	x	x	x
[O-]/C(=C(\C(=S)Nc1cccc2ccccc12)[n+]1ccccc1)c1cccs1	-12	12	56*	23	-73	-362	7	12	-6	4	-2
COc1cc(OC)c2c(=O)cc(-c3ccccc3)oc2c1	2	46	59*	57*	5	-229	64*	61*	82*	77*	68*
Cc1cccc(/C=N/NC(=O)C(C)Nc2cccc3ccccc23)n1 (configuration not stated)	58	78*	88*	-5	-24	-20	-20	-6	0	-6	-3
O=C(Nc1ccc2ccccc2c1)C(=O)C1C(=O)Nc2ccccc21 (configuration not stated)	x	84*	92*	78*	x	x	73*	74*	89*	77*	8
COc1cccc(NC(=O)C2(C)CCN2C(=O)C2CCCCC2)c1 (configuration not stated)	-2	x	x	x	-2	-22	x	x	x	x	x
Cc1ccccc1[C@]1(C)ON(c2ccccc2C(F)(F)F)C1=O	x	-15	-12	-11	x	x	x	x	x	x	x
Nc1cc2c(cc1Br)-c1c(C(=O)O)cccc1C2O (configuration not stated)	14	x	x	x	3	-359	x	x	x	x	x
C=CCn1c2ccccc2c(=O)c2cc(C#CC[C@@H](C)O)ccc21	-10	37	56*	30	-33	i	59*	59*	76*	52*	33
Oc1ccc(-c2cnc3ccccc3n2)cc1	0	84*	90*	71*	-2	-316	82*	82*	97*	87*	86*
O=c1[nH]c(C(Cl)(Cl)Cl)nc2ccc3ccccc3c12	1	74*	88*	-11	-12	7	-24	71*	80*	60*	18
c1ccc(Nc2nnc(-c3cccc4ccccc34)o2)cc1	-7	-2	-10	65*	1	-402	1	-8	53*	36	-3
Cc1ccc(NC(=O)c2cccs2)cc1	-5	23	40	53*	3	5	34	38	75*	65*	52*
O=C(Nc1cccc(C(F)(F)F)c1)C1CC(=O)N(Cc2ccco2)C1 (configuration not stated)	-1	x	x	x	-2	12	x	x	x	x	x

Screening data: PubChem BioAssay, Sanford-Burnham Center for Chemical Genomics
